In ChEMBL document CHEMBL1667760, “Synthesis and biological evaluation of 3,5-diaryl isoxazoline/isoxazole linked 2,3-dihydroquinazolinone hybrids as anticancer agents” (2011):
Where a name gives a salt, the structure may show the parent alone. Active and inactive are the calls of the source. No cut-off for these calls is given here.

Assays:
A549 = assay: Cytotoxicity against human A549 cells after 48 hrs by sulforhodamine B assay; type: functional; conditions: A549, 48 h, read-out: GI50
Summary of the method: (§1)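 Cells were grown in RPMI 1640 with 10% FBS and 2 mM L-glutamine, plated at densities set by doubling time, and pre-incubated 24 h at 37 °C, 5% CO2. Drugs were tested at 0.1, 1, 10 and 100 µM in triplicate wells for 48 h continuous exposure. Cells were fixed with 10% TCA (final) and stained with 0.4% SRB. A540 was read against a 690 nm reference, and percent growth was calculated relative to control. Experiments were repeated three times.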

PC-3 = assay: Cytotoxicity against human PC3 cells after 48 hrs by sulforhodamine B assay; type: functional; conditions: PC-3, 48 h, read-out: GI50; summary of the method: as §1
OVCAR-8 = assay: Cytotoxicity against human OVCAR8 cells after 48 hrs by sulforhodamine B assay; type: functional; conditions: OVCAR-8, 48 h, read-out: GI50
Summary of the method: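 Run by the NCI 60-cell-line screen. A one-dose pre-test was done first, followed by the main test over a 5-log dose range (10^-4 to 10^-8 M). Results are reported as log molar GI50 (50% net growth inhibition), TGI (total growth inhibition) and LC50 (50% net cell death), with mean-graph midpoints across all lines.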

A2780 = assay: Cytotoxicity against human A2780 cells after 48 hrs by sulforhodamine B assay; type: functional; conditions: A2780, 48 h; summary of the method: as §1
KB = assay: Cytotoxicity against human KB cells after 48 hrs by sulforhodamine B assay; type: functional; summary of the method: as §1
MCF7 [1] = assay: Cell cycle arrest in human MCF7 cells assessed as accumulation at G0 phase at 5 uM after 24 hrs using propidium iodide staining by flow cytometry relative to control; type: functional
Summary of the method: (§2)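 MCF-7 cells were seeded at 5×10^5 per 60 mm dish and grown 24 h. They were then exposed to 5 uM compound for a further 24 h, with untreated control cells alongside. Cells were trypsinised, fixed in ice-cold 70% ethanol (4 °C, 30 min), treated with 1 mg/ml RNase A (37 °C, 30 min) and stained with propidium iodide/citrate/Triton solution. DNA content was read by flow cytometry on 20,000 events.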

MCF7 [2] = assay: Cell cycle arrest in human MCF7 cells assessed as accumulation at G1 phase at 5 uM after 24 hrs using propidium iodide staining by flow cytometry relative to control; type: functional; summary of the method: as §2
MCF7 [3] = assay: Cell cycle arrest in human MCF7 cells assessed as accumulation at S phase at 5 uM after 24 hrs using propidium iodide staining by flow cytometry relative to control; type: functional; summary of the method: as §2
MCF7 [4] = assay: Cell cycle arrest in human MCF7 cells assessed as accumulation at G2/M phase at 5 uM after 24 hrs using propidium iodide staining by flow cytometry relative to control; type: functional; summary of the method: as §2
MCF7 [5] = assay: Reduction of cyclin A expression in human MCF7 cells at 5 uM after 24 hrs by Western blotting; type: functional, cell-based
Summary of the method: (§3)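 MCF-7 cells, kept in DMEM with 10% fetal calf serum at 37 °C under 5% CO2, treated 24 h. Lysis in ice-cold RIPA with protease inhibitors; Bradford quantitation; 30 µg protein per lane on 12% SDS-PAGE, then PVDF. Primary antibodies (1:500) at 4 °C overnight; HRP secondary (1:2000); chemiluminescence detection; β-actin loading control.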

MCF7 [6] = assay: Induction of apoptosis in human MCF7 cells assessed as increase of cleaved PARP level at 5 uM after 24 hrs by Western blotting; type: functional, cell-based; summary of the method: as §3
MCF7 [7] = assay: Induction of apoptosis in human MCF7 cells assessed as nuclear fragmentation at 2.5 uM after 48 hrs by DAPI staining; type: functional, cell-based
Summary of the method: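 MCF-7 cells grown on glass coverslips and incubated 48 h with or without compound. Fixed in 3% paraformaldehyde/0.02% glutaraldehyde in PBS, stained with DAPI, and nuclear morphology examined by fluorescence microscopy.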

Tubulin (Homo sapiens) = Tubulin (Homo sapiens) (UniProt P68371+Q9H4B7+P0DPH7+P68366+Q13509+Q71U36+P04350+Q3ZCM7+P07437+P68363+Q9BQE3+Q6PEY2+Q13885+Q9BVA1+Q9BUF5); conditions: MCF7, 2.5 uM

Work on `COc1cccc2c1C(=O)c1c(O)c3c(c(O)c1C2=O)C[C@@](O)(C(=O)CO)C[C@@H]3O[C@H]1C[C@H](N)[C@H](O)[C@H](C)O1` [DOXORUBICIN HYDROCHLORIDE] yielded a GI50 (A549) of 130 nM, a GI50 (PC-3) of 160 nM and a GI50 (OVCAR-8) of 150 nM. The GI50 (A2780) was 180 nM and the GI50 (KB) was 190 nM.

`COc1cc(C2NC(=O)c3ccccc3N2)ccc1OCCCOc1cc(C2CC(c3cc(OC)c(OC)c(OC)c3)=NO2)ccc1OC` (stereo unspecified) showed a GI50 (A549) of 170 nM, a GI50 (PC-3) of 2500 nM and a GI50 (OVCAR-8) of 170 nM. The GI50 (A2780) was 26000 nM and the GI50 (KB) was 28000 nM.

In the case of `COc1cc(C2NC(=O)c3ccccc3N2)ccc1OCCCCCBr` (stereo unspecified), the Activity (MCF7 [1]) is reported as 1.61%, the Activity (MCF7 [2]) is reported as 69% and the Activity (MCF7 [3]) is reported as 12.75%. It also gave an Activity (MCF7 [4]) of 16.64%.

In the case of `COc1ccc(/C=C\c2cc(OC)c(OC)c(OC)c2)cc1O` [COMBRETASTATIN A4], the Activity (MCF7 [1]) is reported as 2.53%, the Activity (MCF7 [2]) is reported as 16.05% and the Activity (MCF7 [3]) is reported as 15.92%. For the same molecule, the Activity (MCF7 [4]) was 65.5%, the Activity (MCF7 [5]) was “Active” and the Activity (MCF7 [6]) was “Active”.

`COc1cc(C2NC(=O)c3ccccc3N2)ccc1OCCCCOc1c(OC)cc(C2=NOC(c3cc(OC)c(OC)c(OC)c3)C2)cc1OC` (stereo unspecified) was tested, and the GI50 (A549) was 14000 nM, the GI50 (PC-3) was 460 nM and the GI50 (OVCAR-8) was 300 nM. The GI50 (A2780) was greater than 100000 nM and the GI50 (KB) was 21000 nM.

With `COc1ccc(-c2cc(-c3cc(OC)c(OC)c(OC)c3)on2)cc1OCCCCOc1cc(C2NC(=O)c3ccccc3N2)ccc1OC` (stereo unspecified) the GI50 (A549) was greater than 100000 nM, the GI50 (PC-3) was 2100 nM and the GI50 (OVCAR-8) was 150 nM. The GI50 (A2780) was greater than 100000 nM and the GI50 (KB) was greater than 100000 nM.

For `COc1cc(C2=NOC(c3cc(OC)c(OC)c(OC)c3)C2)cc(OC)c1O` (stereo unspecified), the Activity (MCF7 [1]) was 0.5%, the Activity (MCF7 [2]) was 44.54% and the Activity (MCF7 [3]) was 20.6%. It also gave an Activity (MCF7 [4]) of 34.36%.

`COc1ccc(C2NC(=O)c3ccccc3N2)cc1OCCCCOc1c(OC)cc(-c2cc(-c3cc(OC)c(OC)c(OC)c3)no2)cc1OC` (stereo unspecified) showed a GI50 (A549) of 180 nM, a GI50 (PC-3) of 2000 nM and a GI50 (OVCAR-8) of 25000 nM. The GI50 (A2780) was 2000 nM and the GI50 (KB) was 26000 nM.

`COc1cc(C2NC(=O)c3ccccc3N2)ccc1OCCCCCOc1cc(C2CC(c3cc(OC)c(OC)c(OC)c3)=NO2)ccc1OC` (stereo unspecified) gave a GI50 (A549) of 160 nM, a GI50 (PC-3) of 2400 nM and a GI50 (OVCAR-8) of 140 nM. The GI50 (A2780) was greater than 100000 nM and the GI50 (KB) was 27000 nM.

For `COC(=O)Nc1nc2cc(C(=O)c3cccs3)ccc2[nH]1`, the Activity (MCF7 [7]) was “Active” and the inhibition (Tubulin (Homo sapiens)) was “Active”.

Work on `COc1cc(C2NC(=O)c3ccccc3N2)ccc1OCCCOc1c(OC)cc(C2=NOC(c3cc(OC)c(OC)c(OC)c3)C2)cc1OC` (stereo unspecified) yielded a GI50 (A549) of 20000 nM, a GI50 (PC-3) of 520 nM and a GI50 (OVCAR-8) of 280 nM. It also gave a GI50 (A2780) greater than 100000 nM and a GI50 (KB) of 22000 nM.

Molecule `COc1cc(C2NC(=O)c3ccccc3N2)ccc1OCCCCOc1cc(C2CC(c3cc(OC)c(OC)c(OC)c3)=NO2)ccc1OC` (stereo unspecified) has a GI50 (A549) of 150 nM, a GI50 (PC-3) of 2800 nM and a GI50 (OVCAR-8) of 180 nM. It also gave a GI50 (A2780) of 22000 nM and a GI50 (KB) of 30000 nM.
